pIC50: −log10 of the molar value.
How the values were obtained:
[1] = target: cAMP and cAMP-inhibited cGMP 3',5'-cyclic phosphodiesterase 10A (Homo sapiens, UniProt Q9Y233); assay: Inhibition of recombinant human PDE10A assessed as reduction of [3H]-cAMP hydrolysis preincubated for 5 mins followed by [3H]-cAMP addition measured after 20 mins by scintillation proximity assay
Summary of the method: (§1)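 Recombinant human PDE with [3H]cAMP scintillation proximity assay. Enzyme used at a level within the linear range. Inhibitor (DMSO serial dilutions) plus enzyme held 5 min on ice, then [3H]cAMP added at 1/3 Km (1.48 kBq/mL), 20 min on ice (~30% turnover). Stopped with yttrium silicate SPA beads; settled 1.5 h at rt and counted. IC50 from one-site nonlinear fit, at least two independent runs, ± SD.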

Homo sapiens [2] = species: Homo sapiens; assay: Selectivity ratio of IC50 for recombinant human PDE4B to IC50 for recombinant human PDE10A
[3] = target: 3',5'-cyclic-AMP phosphodiesterase 4B (Homo sapiens, UniProt Q07343); assay: Inhibition of recombinant human PDE4B assessed as reduction of [3H]-cAMP hydrolysis preincubated for 5 mins followed by [3H]-cAMP addition measured after 20 mins by scintillation proximity assay; summary of the method: as §1
Sequence of 3',5'-cyclic-AMP phosphodiesterase 4B (Q07343 whole entry): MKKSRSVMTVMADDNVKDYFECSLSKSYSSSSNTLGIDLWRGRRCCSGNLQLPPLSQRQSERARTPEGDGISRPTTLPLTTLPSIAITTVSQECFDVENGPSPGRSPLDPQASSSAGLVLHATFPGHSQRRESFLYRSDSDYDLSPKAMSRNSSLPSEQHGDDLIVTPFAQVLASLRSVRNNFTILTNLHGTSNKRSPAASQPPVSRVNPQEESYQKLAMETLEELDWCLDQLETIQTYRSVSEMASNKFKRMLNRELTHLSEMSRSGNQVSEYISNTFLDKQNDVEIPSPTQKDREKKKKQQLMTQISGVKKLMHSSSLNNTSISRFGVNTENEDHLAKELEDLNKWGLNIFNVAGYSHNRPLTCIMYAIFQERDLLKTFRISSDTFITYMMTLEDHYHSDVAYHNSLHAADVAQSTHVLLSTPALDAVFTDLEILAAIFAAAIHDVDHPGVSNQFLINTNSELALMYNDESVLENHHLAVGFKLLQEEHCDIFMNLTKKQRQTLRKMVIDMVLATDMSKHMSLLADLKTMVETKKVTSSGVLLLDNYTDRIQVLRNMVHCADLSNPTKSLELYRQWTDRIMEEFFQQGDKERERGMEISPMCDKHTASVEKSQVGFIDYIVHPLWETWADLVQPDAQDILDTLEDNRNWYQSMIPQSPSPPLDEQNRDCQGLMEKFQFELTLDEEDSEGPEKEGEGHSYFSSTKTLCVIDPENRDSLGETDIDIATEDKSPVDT

[4] = target: 3',5'-cyclic-AMP phosphodiesterase 4A (Homo sapiens, UniProt P27815); assay: Inhibition of recombinant human PDE4A assessed as reduction of [3H]-cAMP hydrolysis preincubated for 5 mins followed by [3H]-cAMP addition measured after 20 mins by scintillation proximity assay; summary of the method: as §1
Sequence of 3',5'-cyclic-AMP phosphodiesterase 4A (P27815 whole entry): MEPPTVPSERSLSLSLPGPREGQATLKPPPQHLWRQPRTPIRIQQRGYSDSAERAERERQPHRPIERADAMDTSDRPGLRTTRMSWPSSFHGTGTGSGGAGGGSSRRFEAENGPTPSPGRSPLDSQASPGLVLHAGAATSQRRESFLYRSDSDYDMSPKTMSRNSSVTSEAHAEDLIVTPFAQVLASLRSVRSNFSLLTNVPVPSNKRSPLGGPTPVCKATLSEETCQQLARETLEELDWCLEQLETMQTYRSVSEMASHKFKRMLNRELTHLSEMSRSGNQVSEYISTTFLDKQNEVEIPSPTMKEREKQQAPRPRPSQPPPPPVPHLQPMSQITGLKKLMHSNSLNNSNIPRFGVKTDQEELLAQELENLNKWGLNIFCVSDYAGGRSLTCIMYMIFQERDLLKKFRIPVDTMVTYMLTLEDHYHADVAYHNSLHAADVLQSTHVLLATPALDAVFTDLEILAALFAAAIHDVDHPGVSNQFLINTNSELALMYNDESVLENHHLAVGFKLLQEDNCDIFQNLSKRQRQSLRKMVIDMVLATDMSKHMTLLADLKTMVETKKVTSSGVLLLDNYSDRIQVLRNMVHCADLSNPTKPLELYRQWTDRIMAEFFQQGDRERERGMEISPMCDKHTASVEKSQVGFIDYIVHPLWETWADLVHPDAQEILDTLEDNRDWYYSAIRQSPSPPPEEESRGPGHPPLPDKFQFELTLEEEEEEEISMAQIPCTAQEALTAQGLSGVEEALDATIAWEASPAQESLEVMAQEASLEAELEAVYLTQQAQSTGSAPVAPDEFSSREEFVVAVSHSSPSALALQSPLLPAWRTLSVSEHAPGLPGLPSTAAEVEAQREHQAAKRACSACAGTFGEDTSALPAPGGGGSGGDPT

[5] = target: cGMP-inhibited 3',5'-cyclic phosphodiesterase 3A (Homo sapiens, UniProt Q14432); assay: Inhibition of recombinant human PDE3A assessed as reduction of [3H]-cAMP hydrolysis preincubated for 5 mins followed by [3H]-cAMP addition measured after 20 mins by scintillation proximity assay; summary of the method: as §1
Sequence of cGMP-inhibited 3',5'-cyclic phosphodiesterase 3A (Q14432 whole entry): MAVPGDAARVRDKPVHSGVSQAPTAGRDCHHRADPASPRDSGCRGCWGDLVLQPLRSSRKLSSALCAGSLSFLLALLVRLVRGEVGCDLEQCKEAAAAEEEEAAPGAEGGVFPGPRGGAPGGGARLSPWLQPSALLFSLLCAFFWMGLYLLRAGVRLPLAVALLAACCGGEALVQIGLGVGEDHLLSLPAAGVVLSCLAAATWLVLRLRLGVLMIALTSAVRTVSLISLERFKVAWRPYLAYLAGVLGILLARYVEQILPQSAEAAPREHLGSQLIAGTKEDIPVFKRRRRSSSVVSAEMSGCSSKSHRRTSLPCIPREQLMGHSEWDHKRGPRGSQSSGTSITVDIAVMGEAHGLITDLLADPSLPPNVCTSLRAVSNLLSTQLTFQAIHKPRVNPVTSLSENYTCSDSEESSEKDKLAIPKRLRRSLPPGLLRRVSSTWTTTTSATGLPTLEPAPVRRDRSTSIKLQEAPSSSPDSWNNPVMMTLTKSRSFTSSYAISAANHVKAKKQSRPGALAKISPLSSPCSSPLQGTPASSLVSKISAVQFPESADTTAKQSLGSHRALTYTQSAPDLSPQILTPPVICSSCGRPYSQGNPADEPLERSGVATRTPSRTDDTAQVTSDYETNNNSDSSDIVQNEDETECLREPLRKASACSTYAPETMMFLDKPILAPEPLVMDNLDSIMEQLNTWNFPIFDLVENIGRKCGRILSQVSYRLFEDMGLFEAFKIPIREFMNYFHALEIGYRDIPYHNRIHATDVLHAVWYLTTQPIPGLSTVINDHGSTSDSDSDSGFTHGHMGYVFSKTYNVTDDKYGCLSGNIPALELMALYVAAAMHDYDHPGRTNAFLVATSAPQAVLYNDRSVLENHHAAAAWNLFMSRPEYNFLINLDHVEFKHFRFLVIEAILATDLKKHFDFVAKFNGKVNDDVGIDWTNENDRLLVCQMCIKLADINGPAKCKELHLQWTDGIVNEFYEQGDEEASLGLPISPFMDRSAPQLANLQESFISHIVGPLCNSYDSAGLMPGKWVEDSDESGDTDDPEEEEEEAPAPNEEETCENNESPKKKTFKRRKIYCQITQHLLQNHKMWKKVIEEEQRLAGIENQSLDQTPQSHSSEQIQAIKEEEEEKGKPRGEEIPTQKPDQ

Homo sapiens [6] = species: Homo sapiens; assay: Selectivity ratio of IC50 for recombinant human PDE3A to IC50 for recombinant human PDE10A
[7] = target: cGMP-inhibited 3',5'-cyclic phosphodiesterase 3B (Homo sapiens, UniProt Q13370); assay: Inhibition of recombinant human PDE3B assessed as reduction of [3H]-cAMP hydrolysis preincubated for 5 mins followed by [3H]-cAMP addition measured after 20 mins by scintillation proximity assay; summary of the method: as §1
Sequence of cGMP-inhibited 3',5'-cyclic phosphodiesterase 3B (Q13370 whole entry): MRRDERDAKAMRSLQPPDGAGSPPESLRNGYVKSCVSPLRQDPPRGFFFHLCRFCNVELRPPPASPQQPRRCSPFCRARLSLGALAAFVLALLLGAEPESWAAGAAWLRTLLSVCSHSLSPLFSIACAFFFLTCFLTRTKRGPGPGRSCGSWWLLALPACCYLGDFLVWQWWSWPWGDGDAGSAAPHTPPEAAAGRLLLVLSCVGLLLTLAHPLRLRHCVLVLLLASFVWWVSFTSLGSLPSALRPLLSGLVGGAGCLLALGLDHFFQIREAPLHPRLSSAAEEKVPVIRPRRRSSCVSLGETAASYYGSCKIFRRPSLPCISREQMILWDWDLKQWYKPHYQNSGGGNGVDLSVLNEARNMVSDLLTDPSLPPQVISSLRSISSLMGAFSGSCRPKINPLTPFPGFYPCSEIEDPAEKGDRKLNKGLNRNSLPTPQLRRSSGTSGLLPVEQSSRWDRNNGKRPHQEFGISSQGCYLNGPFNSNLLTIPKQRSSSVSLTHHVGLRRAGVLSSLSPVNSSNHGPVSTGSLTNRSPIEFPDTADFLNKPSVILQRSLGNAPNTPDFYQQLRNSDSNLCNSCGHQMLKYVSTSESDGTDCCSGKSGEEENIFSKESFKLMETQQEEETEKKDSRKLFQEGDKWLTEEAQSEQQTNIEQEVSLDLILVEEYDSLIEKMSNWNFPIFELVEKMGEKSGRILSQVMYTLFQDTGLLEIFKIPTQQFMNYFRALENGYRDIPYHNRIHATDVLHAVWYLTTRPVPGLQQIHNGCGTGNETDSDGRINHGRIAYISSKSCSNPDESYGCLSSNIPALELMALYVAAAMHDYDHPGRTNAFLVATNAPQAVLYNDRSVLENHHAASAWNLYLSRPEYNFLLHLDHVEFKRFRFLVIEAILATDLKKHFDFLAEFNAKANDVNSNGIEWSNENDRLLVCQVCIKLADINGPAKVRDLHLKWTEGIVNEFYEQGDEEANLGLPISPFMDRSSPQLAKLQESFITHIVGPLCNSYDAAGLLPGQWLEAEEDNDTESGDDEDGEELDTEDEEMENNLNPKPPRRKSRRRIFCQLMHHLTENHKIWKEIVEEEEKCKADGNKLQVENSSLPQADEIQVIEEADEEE

Homo sapiens [8] = species: Homo sapiens; assay: Selectivity ratio of IC50 for recombinant human PDE4A to IC50 for recombinant human PDE10A
Homo sapiens [9] = species: Homo sapiens; assay: Selectivity ratio of IC50 for recombinant human PDE3B to IC50 for recombinant human PDE10A

Sequence of cAMP and cAMP-inhibited cGMP 3',5'-cyclic phosphodiesterase 10A (Q9Y233 whole entry): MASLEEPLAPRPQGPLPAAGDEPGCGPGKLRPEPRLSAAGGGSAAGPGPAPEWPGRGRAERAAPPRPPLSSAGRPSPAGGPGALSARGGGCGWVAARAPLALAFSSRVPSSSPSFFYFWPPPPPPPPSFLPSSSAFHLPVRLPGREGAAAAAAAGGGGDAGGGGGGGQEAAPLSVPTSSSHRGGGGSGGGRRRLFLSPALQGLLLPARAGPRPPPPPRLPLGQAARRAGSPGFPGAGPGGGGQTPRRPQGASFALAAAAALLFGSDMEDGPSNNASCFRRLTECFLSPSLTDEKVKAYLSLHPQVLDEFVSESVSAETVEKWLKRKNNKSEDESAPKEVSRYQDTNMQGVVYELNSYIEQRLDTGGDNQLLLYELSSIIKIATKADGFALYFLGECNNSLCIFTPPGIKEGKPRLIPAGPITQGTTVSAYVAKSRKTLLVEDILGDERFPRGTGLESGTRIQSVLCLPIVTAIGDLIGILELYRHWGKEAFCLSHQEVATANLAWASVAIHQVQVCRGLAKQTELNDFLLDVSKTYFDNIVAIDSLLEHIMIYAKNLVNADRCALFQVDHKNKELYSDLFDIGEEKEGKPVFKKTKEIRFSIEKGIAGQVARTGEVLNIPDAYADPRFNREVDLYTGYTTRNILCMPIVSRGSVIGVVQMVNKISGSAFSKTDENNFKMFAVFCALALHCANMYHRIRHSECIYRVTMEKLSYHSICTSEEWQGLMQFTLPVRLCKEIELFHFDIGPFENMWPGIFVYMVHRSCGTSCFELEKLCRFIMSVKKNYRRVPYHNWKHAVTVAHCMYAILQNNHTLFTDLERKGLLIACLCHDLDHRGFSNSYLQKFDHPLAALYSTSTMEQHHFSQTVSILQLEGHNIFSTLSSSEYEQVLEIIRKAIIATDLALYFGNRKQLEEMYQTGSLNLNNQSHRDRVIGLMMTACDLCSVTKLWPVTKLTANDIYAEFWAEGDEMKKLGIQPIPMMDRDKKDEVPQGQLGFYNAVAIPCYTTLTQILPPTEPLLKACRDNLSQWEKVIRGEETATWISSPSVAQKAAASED

pIC50 [1] | Ratio IC50 (Homo sapiens [2]) | pIC50 [3] | pIC50 [4] | pIC50 [5] | Ratio IC50 (Homo sapiens [6]) | pIC50 [7] | Ratio IC50 (Homo sapiens [8]) | Ratio IC50 (Homo sapiens [9]) | Structure (SMILES)
8.51 | > 210 | 4.74 | 5.80 | 5.35 | > 210 | 5.45 | > 210 | > 210 | Cn1cc(-c2ccncc2)c(-c2ccc(OCc3cc(-n4cc(CCF)nn4)c4ccccc4n3)cc2)n1
9.28 | > 210 | 5.32 | 5.22 | 5.43 | > 210 | 5.46 | > 210 | > 210 | Cn1cc(-c2ccncc2)c(-c2ccc(OCc3cc(NCCF)c4ccccc4n3)cc2)n1
8.74 | > 210 | 6.42 | 6.34 | 4.66 | > 210 | 4.72 | > 210 | > 210 | Cn1cc(-c2ccncc2)c(-c2ccc(OCc3cc(CCCF)c4ccccc4n3)cc2)n1
7.47 | > 210 |  |  |  | > 210 |  | > 210 | > 210 | Cn1cc(-c2ccncc2)c(-c2ccc(OCc3ccc4cc(OCCF)ccc4n3)cc2)n1
8.30 | > 210 | 6.05 | 5.73 | 6.09 | > 210 | 4.79 | > 210 | > 210 | Cn1ncc(-c2ccncc2)c1-c1ccc(OCc2cc(-n3cc(CCF)nn3)c3ccccc3n2)cc1
9.48 | > 210 | 4.99 | 5.00 | 3.84 | > 210 | 4.53 | > 210 | > 210 | Cn1cc(-c2ccncc2)c(-c2ccc(OCc3cc(OCCOCCOCCOCCF)c4ccccc4n3)cc2)n1
9.49 | > 210 | 5.75 | 6.00 | 4.53 | > 210 | 5.11 | > 210 | > 210 | Cn1cc(-c2ccncc2)c(-c2ccc(OCc3cc(OCCF)c4ccccc4n3)cc2)n1
9.43 | > 210 | 5.80 | 4.91 | 4.10 | > 210 | 4.42 | > 210 | > 210 | Cn1ncc(-c2ccncc2)c1-c1ccc(OCc2cc(NCCF)c3ccccc3n2)cc1
9.15 | > 210 | 5.19 | 5.08 | 3.70 | > 210 | 3.99 | > 210 | > 210 | Cn1cc(-c2ccncc2)c(-c2ccc(OCc3cc(F)c4ccccc4n3)cc2)n1
9.59 | > 210 | 5.98 | 5.75 | 4.59 | > 210 | 4.70 | > 210 | > 210 | Cn1cc(-c2ccncc2)c(-c2ccc(OCc3nc4ccccc4cc3OCCF)cc2)n1
9.44 | > 210 | 4.94 | 4.91 | 4.18 | > 210 | 4.30 | > 210 | > 210 | Cn1ncc(-c2ccncc2)c1-c1ccc(OCc2cc(OCCOCCF)c3ccccc3n2)cc1
9.33 | > 210 | 5.14 | 5.08 | 4.21 | > 210 | 4.29 | > 210 | > 210 | Cn1ncc(-c2ccncc2)c1-c1ccc(OCc2cc(OCCOCCOCCF)c3ccccc3n2)cc1
9.62 | > 210 | 5.80 | 5.80 | 3.94 | > 210 | 4.21 | > 210 | > 210 | Cn1cc(-c2ccncc2)c(-c2ccc(OCc3cc(OCCOCCOCCF)c4ccccc4n3)cc2)n1
9.17 | > 210 | 5.42 | 5.39 | 5.11 | > 210 | 5.25 | > 210 | > 210 | Cn1cc(-c2ccncc2)c(-c2ccc(OCc3cc(CF)c4ccccc4n3)cc2)n1
9.12 | > 210 | 6.12 | 5.01 | 3.95 | > 210 | 3.82 | > 210 | > 210 | Cn1ncc(-c2ccncc2)c1-c1ccc(OCc2ccc3cc(F)ccc3n2)cc1
9.52 | > 210 | 5.76 | 4.82 | 4.23 | > 210 | 4.55 | > 210 | > 210 | Cn1ncc(-c2ccncc2)c1-c1ccc(OCc2cc(OCCOCCOCCOCCF)c3ccccc3n2)cc1
8.95 | > 210 | 5.37 | 5.32 | 3.51 | > 210 | < 3.00 | > 210 | > 210 | Cn1ncc(-c2ccncc2)c1-c1ccc(OCc2cc(COCCF)c3ccccc3n2)cc1
8.94 | > 210 | 5.99 | 5.43 | 5.42 | > 210 | 5.25 | > 210 | > 210 | Cn1ncc(-c2ccncc2)c1-c1ccc(OCc2cc(OCCF)c3ccccc3n2)cc1
9.57 | > 210 | 6.05 | 5.84 | 4.64 | > 210 | 4.79 | > 210 | > 210 | Cn1cc(-c2ccncc2)c(-c2ccc(OCc3cc(OCCOCCF)c4ccccc4n3)cc2)n1
< 7.12 | > 210 |  |  |  | > 210 |  | > 210 | > 210 | Cn1cc(-c2ccncc2)c(-c2ccc(OCc3ccc4cc(CF)ccc4n3)cc2)n1
9.54 | > 210 | 5.59 | 5.63 | 4.41 | > 210 | 4.62 | > 210 | > 210 | Cn1cc(-c2ccncc2)c(-c2ccc(OCc3ccc4cc(F)ccc4n3)cc2)n1
9.19 | > 210 | 5.75 | 5.65 | 5.39 | > 210 | 5.34 | > 210 | > 210 | Cn1cc(-c2ccncc2)c(-c2ccc(OCc3cc(COCCF)c4ccccc4n3)cc2)n1

Reference: ChEMBL document CHEMBL3627597, “Synthesis of Fluorine-Containing Phosphodiesterase 10A (PDE10A) Inhibitors and the In Vivo Evaluation of F-18 Labeled PDE10A PET Tracers in Rodent and Nonhuman Primate” (J Med Chem, 2015)
